# From PubChem
# CYP2C19 inh: human CYP2C19 inhibition | actives 21% (n = 96,000) | inhibition, % at 5 µM | P33261 | CYP2C19 Supersomes, luciferin-H EGE luminescence, 30 min;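 active means CYP2C19 inhibition above a set limit at 5 µM in the primary screen, cut at about 50% in these data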;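 further: plate controls were negative control wells for no effect and 2.5 mM tranylcypromine positive control for full effect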
# Target sequence (P33261 whole entry, looked up): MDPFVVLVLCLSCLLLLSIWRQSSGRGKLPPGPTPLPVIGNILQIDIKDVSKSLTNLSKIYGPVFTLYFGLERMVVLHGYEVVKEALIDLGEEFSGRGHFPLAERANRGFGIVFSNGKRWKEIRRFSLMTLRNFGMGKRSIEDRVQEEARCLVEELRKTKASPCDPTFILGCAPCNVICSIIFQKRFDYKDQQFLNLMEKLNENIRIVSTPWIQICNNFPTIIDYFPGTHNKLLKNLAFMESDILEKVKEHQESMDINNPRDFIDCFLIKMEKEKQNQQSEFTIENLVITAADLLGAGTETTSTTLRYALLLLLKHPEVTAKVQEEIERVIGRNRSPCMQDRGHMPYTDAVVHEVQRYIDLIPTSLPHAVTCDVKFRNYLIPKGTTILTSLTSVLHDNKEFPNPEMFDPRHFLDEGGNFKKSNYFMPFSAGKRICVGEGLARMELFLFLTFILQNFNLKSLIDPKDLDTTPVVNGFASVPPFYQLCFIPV
# Rev-RRE block: disrupts HIV-1 Rev binding to RRE RNA; P05866; Rev peptide-RRE RNA binding, FRET; inhibition, % at 8 µM; actives 0.79% (n = 97,000);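 active means inhibition above the screen-wide mean plus 3 SD, cut at about 35% in these data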;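 further: 0% = median DMSO wells and 100% = median Neomycin B control wells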
# Target sequence (P05866 whole entry, looked up): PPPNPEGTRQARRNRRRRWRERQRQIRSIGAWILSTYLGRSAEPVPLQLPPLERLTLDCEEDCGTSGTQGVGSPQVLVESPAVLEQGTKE
#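 Test system: Cy5-tagged RRE RNA duplex with fluorescein-tagged Rev peptide; Probe or stimulus: labelled Rev peptide; Schedule: 5 min preincubation and 15 min binding, 25 °C; Signal: FRET fluorescence readout; Evaluation: % inhibition from 671/540 nm acceptor-to-donor ratio, scaled between controls; Control set: DMSO and neomycin B.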
# CYP2C9 inhib: inhibitors of human CYP2C9. CYP2C9 Supersomes, luciferin-H conversion, luminescence. inhibition, % at 5 µM. P11712. actives 20% (n = 96,000). AID 777;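 active means blocking of liver enzyme CYP2C9 beyond about 50% at 5 µM, limit read from the data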
# CYP2C19 activ: activators of human cytochrome P450 2C19; P33261; recombinant CYP2C19, luciferin-H EGE luminescence; hits give high values; 0 = fully inhibited enzyme, 1 = untreated enzyme; activation factor at 5 µM; 96,000 tested, under 10 active; AID 1025;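 active means activation factor of at least 2 at 5 µM in the primary screen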;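 further: 0 = wells with 2.5 mM tranylcypromine and 1 = vehicle-only wells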
# CYP2C9 act: CYP2C9 (human) activation; P11712; recombinant CYP2C9, luciferin-H conversion, luminescence; hits give high values; factor 1 = untreated enzyme, 0 = blocked; activation factor at 5 µM; actives 1.4% (n = 96,000); AID 1024;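 active means activation factor of 2 or more for CYP2C9 at a 5 µM dose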;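 further: 0 = sulfaphenazole-blocked wells and 1 = vehicle-only wells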
# Cav32 inh: blocks human Cav3.2 T-type calcium channel | O95180 | Cav3.2-expressing cells, Fluo-4 calcium fluorescence FDSS; hits give low values | B-score at 10 µM | actives 4% (n = 100,000);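 active means single-dose well whose peak fluorescence ratio is a statistical outlier from its plate by either plate-standardised score or position-corrected B-score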
# An asterisk follows results filed as active; nt = no result shown. Hits are enriched below; roughly 27% of the tested compounds scored in any of these assays.
SMILES,CYP2C19 inh,Rev-RRE block,CYP2C9 inhib,CYP2C19 activ,CYP2C9 act,Cav32 inh
COc1cc2[nH]c3c(N4CCN(c5ccc(Cl)cc5)CC4)ncnc3c2cc1OC,4,5,6,1,0.9,1.3
CNC(=O)c1cc2cc(OC)ccc2n1CCN(C)C,63*,5,-4,0.4,1,0.016
CCN(C(=O)CSc1nc2nc(C)cc(C)n2n1)c1ccccc1,8,-6,36,0.9,0.6,0.93
COc1ccccc1C(=O)Nc1nc(-c2ccc(S(=O)(=O)N3CCOCC3)cc2)cs1,34,2,47,0.7,0.5,-0.82
Cc1cc(NC(=O)CSc2nc(C(C)C)nc3c2c(=O)n(C)c(=O)n3C)no1,-8,10,14,1.1,0.9,0.48
CCc1ccc(/C=N/Nc2nn[nH]n2)cc1,nt,12,nt,nt,nt,0.022
O=C(Nc1ccc2c(c1)OCO2)C1CCN(Cc2cnn(-c3ccccc3)c2-n2cccc2)CC1,21,14,69*,0.8,0.3,-5.2*
CC(=O)C(Sc1nc(N2CCOCC2)nc(N2CCOCC2)n1)C(=O)Nc1ccccc1 (configuration not stated),21,4,55*,0.8,0.4,1.8
CC(C)=CCCC(C)NC(=O)NC1CCCCC1 (configuration not stated),nt,-2,nt,nt,nt,1.4
CCCC1=C(C(=O)OCC)C(c2ccc(NC(C)=O)cc2)NC(=O)N1 (configuration not stated),3,4,5,1,1,0.19
COc1ccc(S(=O)(=O)Nc2ccccn2)c(C)c1C,17,3,-87,0.8,1.9,0.14
Cc1nc2nc(Cc3ccccc3)nn2c(C)c1Cl,11,2,-10,0.9,1.1,-0.035
O=C(c1ccc(F)cc1)N1CCN(c2cc(=O)[nH]nc2-c2ccccc2)CC1,-13,9,-15,1.1,1.1,0.21
COc1ccc(OC)c(NC(=O)Cn2cc(C#N)c3ccccc32)c1,85*,10,80*,0.2,0.2,-0.13
O=C(Nc1cccc(Cl)c1)N(CCN1CCOCC1)Cc1cccc(Cl)c1,85*,15,94*,0.2,0.1,-1.3
Cc1cccc(-c2cc3nc(C)cc(NCCCn4ccnc4)n3n2)c1,93*,3,96*,0.1,0,0.95
O=C(c1cccc(S(=O)(=O)N2CCCC2)c1)c1nnc(-c2ccncc2)o1,78*,1,90*,0.2,0.1,-0.021
O=C(O)C1CCCN1S(=O)(=O)c1ccccc1 (configuration not stated),nt,2,nt,nt,nt,-0.52
CC(=O)c1cn(CC(=O)Nc2ccc(C)cc2C)c2ccccc12,nt,5,nt,nt,nt,-0.38
CCC(c1nnnn1CCOC)N1CCN(Cc2ccccc2)CC1 (configuration not stated),10,3,18,0.9,0.8,-0.05
COc1cccc(/C=c2/s/c(=C(\C#N)C(=O)N3CCOCC3)n(-c3ccccc3)c2=O)c1,31,-2,15,0.7,0.8,0.091
CCn1cc([N+](=O)[O-])c(C(=O)Nc2ccc(Br)cn2)n1,82*,3,28,0.2,0.7,-0.4
O=C(Oc1ccccc1)c1ccccc1OS(=O)(=O)c1ccccc1,44,5,59*,0.6,0.4,-2.5
COc1ccc(N2CCN(C(=O)NC3CCCCC3)CC2)cc1,nt,-3,nt,nt,nt,0.27
c1csc(-c2csc(-c3cccs3)n2)c1,-7,4,-1,1.1,1,1.3
SMILES,CYP2C19 inh,Rev-RRE block,CYP2C9 inhib,CYP2C19 activ,CYP2C9 act,Cav32 inh
Cn1c(NCCCO)nc2c1c(=O)n(Cc1ccccc1F)c(=O)n2C,-12,0,0,1.1,1,-1.2
CCOC(=O)c1cccc(NC(=O)CSc2nnc(-c3ccncc3)n2CCCOC)c1,50*,9,64*,0.5,0.4,-2.4
CCOC(=O)c1sc(N)nc1C(C)(C)C,58*,1,42,0.4,0.6,-0.22
COc1cc(C(=O)NCCC(=O)NCc2ccc3c(c2)OCO3)cc(OC)c1OC,-16,6,4,1.2,1,0.3
COC(=O)c1ccccc1NC(=O)c1sc(=S)n(C)c1N,18,-4,39,0.8,0.6,0.011
O=C(Nc1ccccc1)N1CCCC(c2nc(-c3ccc(F)cc3)no2)C1 (configuration not stated),36,8,48,0.6,0.5,-5.4*
O=C(NCc1ccncc1)Nc1ccccc1Cl,89*,nt,81*,0.1,0.2,0.82
CC(NC(=O)C12CC3CC(CC(C3)C1)C2)c1ccc2c(c1)OCCO2 (configuration not stated),6,3,21,0.9,0.8,3.5*
O=c1c2ccccc2nc2n1CCN2Cc1ccc(Cl)cc1,74*,nt,67*,0.3,0.3,-0.35
CCN(CC)S(=O)(=O)c1ccc(NC(=O)C(C)N(c2ccc(OC)cc2)S(C)(=O)=O)cc1 (configuration not stated),7,12,56*,0.9,0.4,-0.47
CC(C)n1c(NCCc2ccccc2)nc2c1c(=O)n(C)c(=O)n2C,nt,7,nt,nt,nt,-0.69
O=C(Nc1ccccc1)c1ccccc1O,19,6,24,0.8,0.8,-0.096
c1ccc(C[n+]2cccc3c4ccccc4ccc32)cc1,0,-9,-31,1,1.3,0.066
Cc1ccc(C(=O)/C=C/Nc2ccc([N+](=O)[O-])cc2Br)cc1,20,3,27,0.8,0.7,-1.2
O=C(COC(=O)CN1C(=O)c2ccccc2C1=O)Nc1ncc(Cl)cc1Cl,13,12,29,0.9,0.7,nt
CCOC(=O)N1CCC(Nc2nc3ccccc3n3nnnc23)CC1,29,nt,51*,0.7,0.5,nt
COc1ccc(S(=O)(=O)N(CCN2CCOCC2)Cc2cc(OC)ccc2OC)cc1,81*,4,11,0.2,0.9,-0.47
COC(=O)c1ccc(C2=NOC(C)(c3sc(-c4ccc(Cl)cc4)nc3C)C2)cc1 (configuration not stated),nt,nt,nt,nt,nt,-1.2
CSc1ccccc1NC(=O)c1ccccc1N(C)S(C)(=O)=O,32,-2,-22,0.7,1.2,0.4
Cc1ccccc1P(=O)(CO)c1ccccc1C,34,9,-5,0.7,1,1.1
